ChEMBL document CHEMBL1938286, “A concise synthesis of viscolin, and its anti-inflammatory effects through the suppression of iNOS, COX-2, ERK phosphorylation and proinflammatory cytokines expressions” (Eur J Med Chem, 2012)
In brackets after ≈: the same amount, converted by molar mass. Activity calls are given as the source filed them. No cut-off for these calls is given here.

Tests used:
Mus musculus [1] = test: Antiinflammatory activity in carrageenan-stimulated ICR mouse assessed as decrease in intercellular spaces at 8 mg/kg, ip measured after 5 hrs; format: functional, organism-based; design: dose 8 mg/kg
Procedure, shortened: (§1)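 Male ICR mice were dosed 30 min before intraplantar carrageenan, and paw biopsies were taken 5 h later. Tissue was fixed in Dietric solution for 1 week at room temperature, dehydrated in graded ethanol and paraffin-embedded. 7-thickness sections were stained with hematoxylin–eosin or Van Gieson and examined by light microscopy.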

RAW264.7 [2] = test: Antiinflammatory activity in LPS-stimulated mouse RAW264.7 cells assessed as inhibition of COX-2 protein expression after 24 hrs by Western blot analysis; format: functional, cell-based
RAW264.7 [3] = test: Antiinflammatory activity in mouse RAW264.7 cells assessed as inhibition of LPS-induced NO production at 10 uM administered 1 hr before LPS challenge measured after 24 hrs by Griess method; format: functional, cell-based
RAW264.7 [4] = test: Antiinflammatory activity in mouse RAW264.7 cells assessed as inhibition of LPS-induced NO production at 20 uM administered 1 hr before LPS challenge measured after 24 hrs by Griess method; format: functional, cell-based
RAW264.7 [5] = test: Antiinflammatory activity in mouse RAW264.7 cells assessed as inhibition of LPS-induced TNFalpha production at 20 uM administered 1 hr before LPS challenge measured after 24 hrs by ELISA
Mus musculus [6] = test: Antiinflammatory activity in ICR mouse assessed as decrease in carrageenan-induced MDA level at 8 mg/kg, ip measured after 5 hrs; format: functional, organism-based; design: dose 8 mg/kg
Procedure, shortened: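 Male ICR mice (n = 6 per group) were dosed 30 min before intraplantar carrageenan. MDA in the edematous paw tissue was determined at the 5th hr after carrageenan.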

Mus musculus [7] = test: Antiinflammatory activity in carrageenan-stimulated ICR mouse assessed as effect on shape of collagen fiber at 8 mg/kg, ip measured after 5 hrs; format: functional, organism-based; design: dose 8 mg/kg; procedure, shortened: as §1
Mus musculus [8] = test: Antiinflammatory activity in carrageenan-stimulated ICR mouse assessed as decrease in cellular infiltration to intercellular spaces at 8 mg/kg, ip measured after 5 hrs; format: functional, organism-based; design: dose 8 mg/kg; procedure, shortened: as §1
[9] = Antiinflammatory activity in human neutrophils assessed as inhibition of fMLP/CB-induced elastase release; format: functional, cell-based; settings: Neutrophil
Mus musculus [10] = test: Antioxidant activity in carrageenan-stimulated ICR mouse assessed as increase in GPx activity at 8 mg/kg, ip measured after 5 hrs; format: functional; settings: route intraperitoneal
Procedure, shortened: (§2)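 Male ICR mice (n = 6 per group) received the drug 30 min before intraplantar carrageenan, and paw tissue was taken at the 5th hr. Total SOD was measured by inhibition of cytochrome c reduction, CAT by Aebi's method, and cytosolic GPx by Paglia–Valentine. Activities are in U/mg protein, given as mean ± SEM.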

Mus musculus [11] = test: Antiinflammatory activity in ICR mouse assessed as decrease in carrageenan-induced serum TNFalpha level at 8 mg/kg, ip; format: functional, organism-based; design: dose 8 mg/kg
Procedure, shortened: (§3)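 Male ICR mice (18–25 g, n = 6 per group). Carrageenan was injected intraplantar into the paw, with drug given 30 min beforehand. Serum was collected at the 5th hr. Nitrite was measured colorimetrically by Griess reaction, and TNF-α by commercial ELISA. Data are mean ± SEM.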

Mus musculus [12] = test: Down regulation of COX-2 protein expression in carrageenan-stimulated ICR mouse at 8 mg/kg, ip measured after 5 hrs by Western blot analysis; format: functional; settings: route intraperitoneal
Procedure, shortened: (§4)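 Male ICR mice (18–25 g, n = 6 per group) received intraplantar carrageenan. Paw tissue was taken 5 h after carrageenan. Lysates were made in RIPA buffer and 30 µg protein run on SDS-PAGE/PVDF immunoblot with ECL detection. Band intensities were quantified relative to the carrageenan-alone group across three independent experiments.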

Mus musculus [13] = test: Antiinflammatory activity in carrageenan-stimulated ICR mouse assessed as decrease in number of inflammatory cells at 8 mg/kg, ip measured after 5 hrs; format: functional, organism-based; design: dose 8 mg/kg; procedure, shortened: as §1
RAW264.7 [14] = test: Antiinflammatory activity in mouse RAW264.7 cells assessed as inhibition of LPS-induced TNFalpha production administered 1 hr before LPS challenge measured after 24 hrs by ELISA
Mus musculus [15] = test: Antiinflammatory activity in ICR mouse assessed as inhibition of carrageenan-induced hind paw edema at 8 mg/kg, ip measured after 5 hrs; format: functional, organism-based; design: dose 8 mg/kg
[16] = target: Mitogen-activated protein kinase 1 and 3 (ERK2 and ERK1) (Mus musculus) (UniProt P63085+Q63844); test: Inhibition of Erk1/2 phosphorylation in LPS-stimulated mouse RAW264.7 cells at 5 to 20 uM after 30 mins by Western blot analysis; format: cell-based
Sequence of Mitogen-activated protein kinase 1 and 3 (ERK2 and ERK1) (Mus musculus) (P63085 whole entry, looked up): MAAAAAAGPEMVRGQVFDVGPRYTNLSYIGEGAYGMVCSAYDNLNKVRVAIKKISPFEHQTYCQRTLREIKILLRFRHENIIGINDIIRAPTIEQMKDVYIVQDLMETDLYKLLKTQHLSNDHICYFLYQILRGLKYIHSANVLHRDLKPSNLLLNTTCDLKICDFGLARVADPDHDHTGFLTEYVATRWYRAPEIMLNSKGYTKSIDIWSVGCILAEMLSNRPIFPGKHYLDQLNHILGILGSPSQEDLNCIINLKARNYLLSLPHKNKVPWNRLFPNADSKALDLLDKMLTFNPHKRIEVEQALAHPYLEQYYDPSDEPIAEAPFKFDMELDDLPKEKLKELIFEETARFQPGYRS
Sequence of Mitogen-activated protein kinase 1 and 3 (ERK2 and ERK1) (Mus musculus) (Q63844 whole entry, looked up): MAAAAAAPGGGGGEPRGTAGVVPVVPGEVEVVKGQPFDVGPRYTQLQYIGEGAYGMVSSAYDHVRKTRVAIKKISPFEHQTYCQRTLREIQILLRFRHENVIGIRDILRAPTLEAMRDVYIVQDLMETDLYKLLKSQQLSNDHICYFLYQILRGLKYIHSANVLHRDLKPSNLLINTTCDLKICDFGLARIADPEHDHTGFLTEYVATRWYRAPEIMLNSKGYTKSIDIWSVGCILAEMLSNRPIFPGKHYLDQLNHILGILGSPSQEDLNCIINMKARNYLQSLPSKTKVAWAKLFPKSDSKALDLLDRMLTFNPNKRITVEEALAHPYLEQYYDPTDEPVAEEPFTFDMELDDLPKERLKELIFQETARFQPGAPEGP
Procedure, shortened: (§5)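 RAW 264.7 cells were pretreated with test agent, then stimulated with LPS for 30 min. Phospho-ERK, phospho-JNK and phospho-p38 were assessed by Western blot: RIPA lysates, 30 µg protein, SDS-PAGE, PVDF, primary antibody overnight at 4 °C, HRP secondary and ECL detection.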

Mus musculus [17] = test: Down regulation of iNOS protein expression in carrageenan-stimulated ICR mouse at 8 mg/kg, ip measured after 5 hrs by Western blot analysis; format: functional; settings: route intraperitoneal; procedure, shortened: as §4
Mus musculus [18] = test: Antiinflammatory activity in ICR mouse assessed as decrease in carrageenan-induced serum NO level at 8 mg/kg, ip measured after 5 hrs; format: functional, organism-based; design: dose 8 mg/kg; procedure, shortened: as §3
RAW264.7 [19] = test: Antiinflammatory activity in mouse RAW264.7 cells assessed as inhibition of LPS-induced TNFalpha production at 10 uM administered 1 hr before LPS challenge measured after 24 hrs by ELISA
Mus musculus [20] = test: Antiinflammatory activity in carrageenan-stimulated ICR mouse assessed as vascular localization of inflammatory cells at 8 mg/kg, ip measured after 5 hrs; format: functional, organism-based; design: dose 8 mg/kg; procedure, shortened: as §1
RAW264.7 [21] = test: Inhibition of JNK phosphorylation in LPS-stimulated mouse RAW264.7 cells at 5 to 20 uM after 30 mins by Western blot analysis; format: cell-based; procedure, shortened: as §5
Mus musculus [22] = test: Antiinflammatory activity in carrageenan-stimulated ICR mouse assessed as reduction in iNOS immunoreactive cells at 8 mg/kg, ip measured after 5 hrs; format: functional, organism-based; design: dose 8 mg/kg
Mus musculus [23] = test: Antioxidant activity in carrageenan-stimulated ICR mouse assessed as increase in GPx activity at 2 mg/kg, ip measured after 5 hrs; format: functional; settings: route intraperitoneal; procedure, shortened: as §2
RAW264.7 [24] = test: Antiinflammatory activity in mouse RAW264.7 cells assessed as inhibition of LPS-induced TNFalpha production at 5 uM administered 1 hr before LPS challenge measured after 24 hrs by ELISA
RAW264.7 [25] = test: Antiinflammatory activity in LPS-stimulated mouse RAW264.7 cells assessed as inhibition of iNOS protein expression after 24 hrs by Western blot analysis; format: functional, cell-based

**Q.** For `COc1cc(CCCc2c(OC)cc(O)c(OC)c2OC)ccc1O` [VISCOLIN], which Activity (Mus musculus [1]) is on record?
**A.** Active

**Q.** And the Activity (RAW264.7 [2])?
**A.** Dose-dependent effect

**Q.** What about the Activity (RAW264.7 [3]) of the same compound?
**A.** Active

**Q.** What about the Activity (RAW264.7 [4]) of the same compound?
**A.** Active

**Q.** And the Activity (RAW264.7 [5])?
**A.** Active

**Q.** And the Activity (Mus musculus [6])?
**A.** Active

**Q.** What about the Activity (Mus musculus [7]) of the same compound?
**A.** Active

**Q.** What about the Activity (Mus musculus [8]) of the same compound?
**A.** Active

**Q.** And the IC50 [9]?
**A.** 4.93 µg/mL (≈ 14.2 µM)

**Q.** What about the Activity (Mus musculus [10]) of the same compound?
**A.** 11.54 U/mg

**Q.** And the Activity (Mus musculus [11])?
**A.** Active

**Q.** And the Activity (Mus musculus [12])?
**A.** 76.2%

**Q.** And the Activity (Mus musculus [13])?
**A.** Active

**Q.** What about the Activity (RAW264.7 [14]) of the same compound?
**A.** Dose-dependent effect

**Q.** And the IC50 (RAW264.7 [14])?
**A.** 17.3 µM

**Q.** And the Activity (Mus musculus [15])?
**A.** Active

**Q.** What about the inhibition [16] of the same compound?
**A.** Active

**Q.** And the Activity (Mus musculus [17])?
**A.** 63.6%

**Q.** And the Activity (Mus musculus [18])?
**A.** Active

**Q.** What about the Activity (RAW264.7 [19]) of the same compound?
**A.** Active

**Q.** What about the Activity (Mus musculus [20]) of the same compound?
**A.** Active

**Q.** What about the inhibition (RAW264.7 [21]) of the same compound?
**A.** inactive

**Q.** What about the Activity (Mus musculus [22]) of the same compound?
**A.** Active

**Q.** What about the Activity (Mus musculus [23]) of the same compound?
**A.** 8.64 U/mg

**Q.** What about the Activity (RAW264.7 [24]) of the same compound?
**A.** Active

**Q.** What about the Activity (RAW264.7 [25]) of the same compound?
**A.** Dose-dependent effect
